The list is not random: actives were taken first. Their share in the collection is about 4.8%.
HSF1 activator: HSF-1 activators, primary screen, NIH3T3-HGL cells, MG132 stress, luminescence, single point. AID 504408, 2011. 300,000 tested, 1.7% active. NIH3T3-HGL HSF-1 luciferase reporter, 8 h; 100% = twice DMSO control signal. activation, % at 9 µM;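 active = mean replicate activation of at least 50% with a set share of replicates each reaching 50%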;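 also: 0% = median of the neutral control wells and 100% = twice that signal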
GPR7 antag: GPR7 receptor antagonists, primary screen, cell-based, fluorescence, single concentration; Neuropeptides B/W receptor type 1 (Homo sapiens), P48145; GPR7-expressing cells, fluorescence antagonist assay; inhibition, % at 4.4 µM; 290,000 tested, 1.1% active; AID 1861, 2009; in the data active = inhibition above about 16%, passing the limit was not always enough;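 also: cells stimulated with the agonist NPW; 0% = agonist with vehicle and 100% = vehicle without agonist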
Target sequence (P48145 whole entry, looked up): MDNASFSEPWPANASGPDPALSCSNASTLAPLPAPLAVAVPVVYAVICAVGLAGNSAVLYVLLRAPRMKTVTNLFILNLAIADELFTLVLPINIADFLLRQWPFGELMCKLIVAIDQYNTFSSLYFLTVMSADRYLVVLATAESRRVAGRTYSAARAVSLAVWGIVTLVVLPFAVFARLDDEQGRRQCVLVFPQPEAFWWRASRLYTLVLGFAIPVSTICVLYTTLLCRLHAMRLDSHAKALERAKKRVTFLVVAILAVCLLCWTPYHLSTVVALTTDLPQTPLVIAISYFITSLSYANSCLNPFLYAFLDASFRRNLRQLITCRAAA
T cruzi repl: inhibitors of intracellular T. cruzi growth, primary screen, luminescence, NIH3T3 host cells. AID 1885, 2009. inhibition, % (concentration not given with the values). T. cruzi beta-gal in NIH3T3, 90 h. 300,000 tested, 1.4% active;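 active = mean inhibition across valid replicates above about 55%, limit read from the data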;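 also: signal also drops with host cell toxicity which is not excluded here; 0% = plate median of DMSO wells and 100% = zero luminescence signal; higher percent means less beta-gal luminescence so fewer parasites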
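Assay system: NIH/3T3 fibroblasts plus reporter T. cruzi. Amount: NIH/3T3 cells, 5,000 per well. Buffer or medium: DMEM, 2% fetal bovine serum. Doses: compound pinned at 50 nL/well, DMSO. Schedule: ≥90 h infection period, 3 h prior cell attachment. Signal: luminescent β-galactosidase signal after 60 min lysis. Read-out: parasite load inhibition, %.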
Jurkat NFkB inh: inhibitors of induced NF-kB luciferase reporter, primary screen, TCR NF-kB activation inhibitor project, cell-based, luminescence, uHTS | 330,000 tested, 0.53% active | AID 435003, 2010 | Jurkat, PMA/ionomycin-induced NF-kB luciferase reporter | inhibition, % at 4 µM; in the data active = inhibition above about 50%
HSF1 inh: HSF1 inhibitors in luciferase reporter cells, primary screen, cell-based, NIH3T3, luminescence; 300,000 tested, 0.77% active; NIH3T3-HGL HSE-luciferase, MG132-induced, luminescence 8 h; active compounds read low; activity change, negative = inhibition, % at 7.5 µM (by protocol);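 active = more than half of replicate wells show activity change below -50%, luminescence cut by over half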;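 also: luciferase reports HSF-1 transcriptional activity via heat shock element; 0% = median of DMSO wells and -100% = zero luminescence signal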
697 NFkB inh: inhibitors of PMA/ionomycin-induced NF-kB reporter, 697 cells, primary screen, B-cell NF-kB inhibitor project, cell-based, luminescence, uHTS. 697 B-cell NF-kB luciferase reporter, 16 h. inhibition, % at 4 µM. 330,000 tested, 0.33% active. AID 435022, 2010; in the data active = inhibition above about 35%
* hit, by the source's call; . = not tested or not shown.

SMILES | HSF1 activator | GPR7 antag | T cruzi repl | Jurkat NFkB inh | HSF1 inh | 697 NFkB inh
CCOC(=O)Cc1nnc2c(Nc3ccccc3F)nc3nonc3n12 | -79 | -8 | -20 | 8 | -74* | 18
CCCCn1c(N)nc2ccccc21 | -77 | -4 | -9 | -4 | -71* | 8
CCOc1cc(OCC)cc(C(=O)Nc2cccnc2)c1 | 59* | -4 | 9 | -14 | 18 | 6
COc1c2c(cc3oc(CO[C@@H]4O[C@H](CO)[C@@H](O)[C@H](O)[C@H]4O)cc(=O)c13)O[C@H](C(C)(C)O)C2 | . | . | . | -10 | . | -9
O=C(c1ccco1)N1CCN(C(=O)c2ccc(COc3ccc4c(c3)CCC4)o2)CC1 | 16 | 15 | 12 | -7 | 12 | -178
Cc1ccc(CN2CCN(/N=C/c3ccc(Cl)c([N+](=O)[O-])c3)CC2)cc1 | -8 | -19 | 62* | 8 | -1 | 16
COCCN(C(=O)c1ccccc1Oc1ccccc1)c1c(N)n(CC(C)C)c(=O)[nH]c1=O | . | . | . | 0 | . | 11
CC(=O)OCC(=O)Nc1ccc([N+](=O)[O-])cc1Cl | -1 | -16 | -4 | 16 | -8 | 10
Cc1cc(NC(=O)C(C)SCC(=O)N(C)CC(=O)Nc2ccccc2Br)no1 (stereo not drawn) | -6 | . | 1 | 10 | -2 | -2
CCN(CC)c1ccc(/C=N/NC(=O)c2ccco2)cc1 | 35 | 12 | -2 | . | 9 | .
O=C1CC(/C=C/c2ccc(Cl)cc2)=Nc2ccccc2N1 | 70* | 8 | 29 | -87 | 63 | -95
CC1(c2ccc3c(c2)OCCO3)NC(=O)N(CC(=O)Nc2ccccc2F)C1=O (stereo not drawn) | . | . | . | -5 | . | -7
CCC(NC(=O)/C(=C\c1ccc2c(c1)OCO2)NC(C)=O)C(=O)O (stereo not drawn) | 59* | -3 | -23 | -10 | 27 | -33
Cc1c(C(=O)Nc2ccc(S(=O)(=O)N(C)C3CCN(C)CC3)cc2)oc2c(Cl)cccc12 | -3 | . | 59* | -4 | -6 | -16
CC1=C(n2nnc([N+](=O)[O-])n2)C(c2cccnc2)C(C#N)=C(N)O1 (stereo not drawn) | -19 | -2 | 57* | 19 | -5 | 18
O=C(Nc1cc(Cl)ccc1-n1cncn1)c1ccco1 | -1 | -12 | -14 | -4 | -3 | -6
CN1CCC(N(C)C(=O)c2sc3cc(F)ccc3c2Cl)CC1 | 12 | 3 | 78* | 0 | -2 | -14
COc1ccc(CCN=C(NS(=O)(=O)c2ccccc2)c2ccccc2)cc1OC | 59* | -11 | -7 | -5 | 9 | 14
CCN(CC(=O)NCc1ccc(Cl)cc1)C(=O)CCc1ccccc1O | 0 | -10 | 17 | 0 | 1 | 9
CCOc1ccccc1NC(=O)C(=O)N/N=C/c1cc(Br)ccc1O | 1 | -10 | 63* | -25 | -4 | -16
O=C(NC1CCCCC1)C1CCN(S(=O)(=O)c2cccc3nonc23)CC1 | 0 | -1 | 10 | 6 | 0 | -1
COc1ccc(/C=C(\NC(=O)c2ccco2)C(=O)NCc2ccco2)cc1 | -10 | 6 | 3 | 4 | -4 | 2
Cc1ccc2nsnc2c1NS(=O)(=O)c1c(C)ccc2nsnc12 | -3 | -9 | -8 | 8 | -8 | 3
O=C(OCn1ncc(Br)c(Br)c1=O)c1c(F)cccc1F | -96 | 0 | 39 | . | -95* | .
CN1CCN(C(=O)CCCN2C(=O)/C(=C/c3cccc(Br)c3)SC2=S)CC1 | 25 | 0 | 66* | 13 | 9 | 0
SMILES | HSF1 activator | GPR7 antag | T cruzi repl | Jurkat NFkB inh | HSF1 inh | 697 NFkB inh
COC(=O)c1ccccc1NC(=O)COC(=O)CSc1nnc(N)s1 | 2 | -13 | -4 | 22 | 0 | -11
Cc1ccc(C)c(NC(=O)C2CCCN(S(=O)(=O)c3c(C)nn(C)c3C)C2)c1 (stereo not drawn) | 12 | 17 | -3 | 10 | -4 | 7
C=CCOc1c(/C=N\NC(N)=O)cccc1OC | 22 | 2 | . | 11 | 6 | 12
CC(=Nc1cccc(O)c1)c1sc2ccccc2c1O | 13 | 16 | -5 | -121 | 7 | -185
O=C1c2ccccc2C(=O)N1CCOc1ccccc1 | 125* | -17 | 9 | -14 | 80 | -149
CCCn1nc(C(=O)NCC2COc3ccccc3O2)c2ccccc2c1=O (stereo not drawn) | . | . | . | 9 | . | -7
CC1CC(=O)N(c2ccc(NCCc3ccccc3)c([N+](=O)[O-])c2)C1=O (stereo not drawn) | 23 | -12 | -1 | 9 | 20 | -16
C=CCN(c1ccc(C(=O)NCCSc2ccccc2)cc1)S(C)(=O)=O | 35 | 3 | -11 | -42 | 28 | -55
O=C1c2ccc(-c3ccc(Cl)c(C(F)(F)F)c3)cc2S(=O)(=O)c2cccc(C(=O)N3CCN(c4ccc(Cl)cn4)CC3)c21 | . | . | . | 16 | . | -9
COc1nc(-c2ccccc2)ccc1-c1noc(COc2ccccc2)n1 | -74 | -9 | 8 | -19 | -68* | -10
CC(C)CNC(=O)C1CCCN(C(=O)NCc2ccccc2)C1 (stereo not drawn) | -6 | 1 | 8 | 17 | -11 | 15
COc1cc(NS(=O)(=O)c2ccc(NC(=S)NC(=O)/C=C/c3ccc(OC)c(OC)c3)cc2)ncn1 | -65 | 6 | -12 | -2 | -55* | -3
Cc1cc(C)cc(N(C(=O)c2csnn2)C(C(=O)NC2CCCCC2)c2ccccn2)c1 (stereo not drawn) | -9 | -8 | 33 | -13 | 2 | 6
COc1ccc(/C=C/C(=O)Oc2ccc(C)c(C)c2)cc1OC | 22 | -28 | -4 | -1 | 4 | 3
CCCCCCCNC(=O)c1cc(-c2ccncc2)nc2ccccc12 | 68* | 0 | 57* | -14 | 43 | -15
CCN(CC)S(=O)(=O)c1cccc(C(=O)NNC(=O)C2=NN(c3ccccc3)C(=O)CC2)c1 | -3 | -16 | -4 | 2 | -5 | 3
Cc1ccc(NS(=O)(=O)c2ccc(Cl)c(C(=O)Nc3ccccc3-c3nc4ccccc4[nH]3)c2)cc1C | 7 | -4 | 68* | 11 | 0 | 2
O=C(Cn1cnc([N+](=O)[O-])c1)Nc1cc(Oc2ccc(Cl)cc2Cl)cc([N+](=O)[O-])c1 | 38 | 17 | 57* | -2 | 19 | 12
Cc1nc(SCC(=O)NCC2CCCO2)nc(C)c1C (stereo not drawn) | . | . | . | 0 | . | 8
Cc1cccc(Nc2nc(-c3ccc4c(c3)OCCO4)cs2)c1 | -58 | -12 | -16 | -78 | -54* | -231

From PubChem
